Assay results as given in ChEMBL document CHEMBL2163270, “Design and in vitro activities of N-alkyl-N-[(8-R-2,2-dimethyl-2H-chromen-6-yl)methyl]heteroarylsulfonamides, novel, small-molecule hypoxia inducible factor-1 pathway inhibitors and anticancer agents” (J Med Chem, 2012).
Converted amounts (≈) assume the structure as drawn. The source made the active and inactive calls. The calls are words filed in the database; no cut-off is given here.

Experiments:
LN-229 = test: Inhibition of luciferase activity in human LN229-Lux cells at 2.5 to 10 uM incubated for 1 hr under normoxia followed by 24 hrs under hypoxia by reporter gene assay; assay type: functional, cell-based
[1] = molecular target: Histone acetyltransferase p300 (Homo sapiens) (UniProt Q09472); test: Inhibition of P300 CH1 domain-mediated HIF1 transcriptional activity in human LN229-V6R cells assessed as reduction in luciferase activity incubated for 1 hr under normoxia followed by 24 hrs under hypoxia by reporter gene assay; assay type: cell-based
Procedure, shortened: (§1)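 LN229-V6R cells carry a stably integrated hypoxia/HIF-inducible luciferase reporter. 3 × 10⁴ cells/well in DMEM with 10% serum, 24 h normoxia. Compound at 2.5, 5.0 or 10.0 μM in 1% DMSO, 1 h at 37 °C, then 24 h at 1% O2. Lysates mixed with luciferase substrate and read by luminometry, expressed as % of untreated control. Triplicates.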

[2] = molecular target: Histone acetyltransferase p300 (Homo sapiens) (UniProt Q09472); test: Inhibition of P300 CH1 domain-mediated HIF1 transcriptional activity in human LN229-V6R cells assessed as remaining activity at 2.5 uM incubated for 1 hr under normoxia followed by 24 hrs under hypoxia by luciferase reporter gene assay; assay type: cell-based; procedure, shortened: as §1
[3] = 1-Octanol-phosphate buffer distribution coefficient, log P of the compound at pH 7.4 by HPLC analysis; assay type: physicochemical
Procedure, shortened: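 Eluent methanol:water:triethylamine 70:30:0.1 at 2 mL/min, UV 254/280 nm. Calibrated with aniline, benzene, toluene and chlorobenzene plus two shake-flask-measured reference sulfonamides.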

[4] = Drug metabolism in mouse plasma after 24 hrs by HPLC analysis; assay type: ADME, cell-free; conditions: read-out: Drug metabolism
Procedure, shortened: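 Compound at 20 μM incubated in fresh mouse plasma at 37 °C with shaking for 24 h. Samples extracted with acetonitrile, dried and reconstituted. Quantified by C8 reverse-phase HPLC with photodiode-array detection, 2 μM α-naphthoflavone internal standard, standard curves 1-50 μM. Triplicates.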

Liver = test: Half life in mouse liver homogenate by HPLC analysis at pH 7.4; assay type: ADME, tissue-based; conditions: in vitro
Procedure, shortened: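 Mouse liver homogenate in PBS pH 7.4 (1:2 w/v) incubated with 20 μM compound at 37 °C with shaking. Timed samples extracted with acetonitrile and analysed by C8 HPLC-PDA with 2 μM α-naphthoflavone internal standard, linear range 1-50 μM. Triplicates.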

[5] = molecular target: Histone acetyltransferase p300 (Homo sapiens) (UniProt Q09472); test: Inhibition of P300 CH1 domain-mediated HIFalpha protein expression in human LN229-V6R cells at 3 to 50 uM incubated for 1 hr under normoxia followed by 24 hrs under hypoxia by Western blot analysis; assay type: cell-based
Procedure, shortened: (§2)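 LN229-V6R cells, 2 × 10⁵ per 35 mm dish, grown 24 h under normoxia. Compound at 3-100 μM in 1% DMSO, 1 h normoxia, then 24 h at 1% O2. Lysed in SDS loading buffer and resolved on a 4-12.5% gradient gel. Immunoblotted for HIF-1α (1:500) with β-actin (1:3,000), HRP secondaries, ECL detection. Repeated at least twice.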

[6] = molecular target: Histone acetyltransferase p300 (Homo sapiens) (UniProt Q09472); test: Inhibition of P300 CH1 domain-mediated HIF1 transcriptional activity in human LN229-V6R cells assessed as reduction in luciferase activity at 10 uM incubated for 1 hr under normoxia followed by 24 hrs under hypoxia by reporter gene assay; assay type: cell-based; procedure, shortened: as §1
[7] = Cytotoxicity against human LN229 cells transfected with V6R incubated for 14 days under normoxic condition by clonogenecity assay; assay type: functional, cell-based; conditions: LN-229, 336 h
[8] = Cytotoxicity against human LN229 cells transfected with V6R incubated for 3 days under normoxic condition by SRB assay; assay type: functional, cell-based; conditions: LN-229, 72 h
Procedure, shortened: (§3)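 SRB growth assay: LN229-V6R, 2 × 10³ cells/well, attached 24 h under normoxia. Dosed at 3-100 μM in 1% DMSO, 1 h normoxia, then normoxia or hypoxia for 3 days. Cold 10% TCA fixation, 0.04% SRB stain, dye solubilized in 10 mM Tris pH 10, OD 564 nm. Quadruplicate or sextuplicate wells, two independent experiments; IC50 by curve fit.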

[9] = molecular target: Histone acetyltransferase p300 (Homo sapiens) (UniProt Q09472); test: Inhibition of P300 CH1 domain-mediated HIFalpha protein expression in human LN229-V6R cells at 100 uM incubated for 1 hr under normoxia followed by 24 hrs under hypoxia by Western blot analysis; assay type: cell-based; procedure, shortened: as §2
[10] = Aqueous solubility of the compound at pH 3 after 90 mins by laser nephelometric analysis; assay type: physicochemical; conditions: aqueous medium
Procedure, shortened: (§4)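 DMSO stocks (30 mg/mL) serially diluted, then diluted into phosphate-buffered saline at pH 7.4, 5.0 or 3.0. Final drug concentrations were 1.5–300 μg/mL with 1% DMSO. Incubated 90 min at ambient temperature, and laser nephelometry located the onset of precipitation. An internal control was included.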

[11] = 1-Octanol-phosphate buffer distribution coefficient, log P of the compound at pH 7.4 after 15 mins by shake flask method; assay type: physicochemical
Procedure, shortened: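 Shake-flask partition per OECD 107: 1-octanol and 0.2 M phosphate buffer pH 7.4 mutually presaturated by 24 h stirring at room temperature. 1-2 mg compound dissolved in 2 mL buffer-saturated octanol plus 2 mL octanol-saturated buffer, run in duplicate. Aqueous layer quantified by HPLC at 254 nm against standard curves.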

[12] = Cytotoxicity against human HFF1 cells incubated for 1 hr under normoxic condition followed by 14 days under hypoxic condition by clonogenecity assay; assay type: cell-based; conditions: HFF-1
Procedure, shortened: (§5)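 Clonogenic assay in LN229 glioma or HFF-1 immortalized fibroblasts seeded at 200 or 1,000 cells/well and allowed to adhere 16 h under normoxia. Compound at 6.25-100 μM final, 1% DMSO. Plates held 1 h under normoxia, then 14 days at 21% or 1% O2. Colonies stained with 0.9% crystal violet and counted. IC50 from exponential/polynomial fit (R² ≥ 0.8).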

[13] = Cytotoxicity against human LN229 cells transfected with V6R incubated for 1 hr under normoxic condition followed by 3 days under hypoxic condition by SRB assay; assay type: functional, cell-based; conditions: LN-229; procedure, shortened: as §3
[14] = Cytotoxicity against human LN229 cells transfected with V6R incubated for 1 hr under normoxic condition followed by 14 days under hypoxic condition by clonogenecity assay; assay type: functional, cell-based; conditions: LN-229
[15] = Cytotoxicity against human HFF1 cells incubated for 14 days under normoxic condition by clonogenecity assay; assay type: cell-based; conditions: HFF-1, 336 h; procedure, shortened: as §5
[16] = Aqueous solubility of the compound at pH 5 after 90 mins by laser nephelometric analysis; assay type: physicochemical; conditions: aqueous medium; procedure, shortened: as §4
[17] = Aqueous solubility of the compound at pH 7.4 after 90 mins by laser nephelometric analysis; assay type: physicochemical; conditions: aqueous medium; procedure, shortened: as §4
[18] = molecular target: Histone acetyltransferase p300 (Homo sapiens) (UniProt Q09472); test: Inhibition of P300 CH1 domain-mediated HIFalpha protein expression in human LN229-V6R cells incubated for 1 hr under normoxia followed by 24 hrs under hypoxia by Western blot analysis; assay type: cell-based; procedure, shortened: as §2
[19] = molecular target: Histone acetyltransferase p300 (Homo sapiens) (UniProt Q09472); test: Inhibition of P300 CH1 domain-mediated HIF1 transcriptional activity in human LN229-V6R cells assessed as reduction in luciferase activity at 2.5 to 10 uM incubated for 1 hr under normoxia followed by 24 hrs under hypoxia by reporter gene assay; assay type: cell-based
Procedure, shortened: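 LN229-V6R cells carrying a stably integrated hypoxia/HIF-inducible luciferase reporter were seeded at 3 × 10⁴/well in DMEM with 10% serum and grown 24 h under normoxia. Compound was added at 2.5, 5.0 or 10.0 μM in 1% DMSO. Cells were held 1 h at 37 °C, then 24 h under hypoxia (1% O₂). Luciferase was read in lysates as percent of untreated control, in triplicate.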

[20] = Aqueous solubility of the compound; assay type: physicochemical; conditions: aqueous medium
Procedure, shortened: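 Saturated suspension (1–2 mg in 2 mL distilled water) sonicated 30 min at room temperature, centrifuged 1,500 g, 20 °C, 5 min, then filtered through 0.2 μm PTFE. Filtrate quantified by HPLC-UV at 254 nm against standard curves. Three independent experiments, values averaged.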

Histone acetyltransferase p300 (Homo sapiens), sequence (Q09472 whole entry, the tested form may be a part): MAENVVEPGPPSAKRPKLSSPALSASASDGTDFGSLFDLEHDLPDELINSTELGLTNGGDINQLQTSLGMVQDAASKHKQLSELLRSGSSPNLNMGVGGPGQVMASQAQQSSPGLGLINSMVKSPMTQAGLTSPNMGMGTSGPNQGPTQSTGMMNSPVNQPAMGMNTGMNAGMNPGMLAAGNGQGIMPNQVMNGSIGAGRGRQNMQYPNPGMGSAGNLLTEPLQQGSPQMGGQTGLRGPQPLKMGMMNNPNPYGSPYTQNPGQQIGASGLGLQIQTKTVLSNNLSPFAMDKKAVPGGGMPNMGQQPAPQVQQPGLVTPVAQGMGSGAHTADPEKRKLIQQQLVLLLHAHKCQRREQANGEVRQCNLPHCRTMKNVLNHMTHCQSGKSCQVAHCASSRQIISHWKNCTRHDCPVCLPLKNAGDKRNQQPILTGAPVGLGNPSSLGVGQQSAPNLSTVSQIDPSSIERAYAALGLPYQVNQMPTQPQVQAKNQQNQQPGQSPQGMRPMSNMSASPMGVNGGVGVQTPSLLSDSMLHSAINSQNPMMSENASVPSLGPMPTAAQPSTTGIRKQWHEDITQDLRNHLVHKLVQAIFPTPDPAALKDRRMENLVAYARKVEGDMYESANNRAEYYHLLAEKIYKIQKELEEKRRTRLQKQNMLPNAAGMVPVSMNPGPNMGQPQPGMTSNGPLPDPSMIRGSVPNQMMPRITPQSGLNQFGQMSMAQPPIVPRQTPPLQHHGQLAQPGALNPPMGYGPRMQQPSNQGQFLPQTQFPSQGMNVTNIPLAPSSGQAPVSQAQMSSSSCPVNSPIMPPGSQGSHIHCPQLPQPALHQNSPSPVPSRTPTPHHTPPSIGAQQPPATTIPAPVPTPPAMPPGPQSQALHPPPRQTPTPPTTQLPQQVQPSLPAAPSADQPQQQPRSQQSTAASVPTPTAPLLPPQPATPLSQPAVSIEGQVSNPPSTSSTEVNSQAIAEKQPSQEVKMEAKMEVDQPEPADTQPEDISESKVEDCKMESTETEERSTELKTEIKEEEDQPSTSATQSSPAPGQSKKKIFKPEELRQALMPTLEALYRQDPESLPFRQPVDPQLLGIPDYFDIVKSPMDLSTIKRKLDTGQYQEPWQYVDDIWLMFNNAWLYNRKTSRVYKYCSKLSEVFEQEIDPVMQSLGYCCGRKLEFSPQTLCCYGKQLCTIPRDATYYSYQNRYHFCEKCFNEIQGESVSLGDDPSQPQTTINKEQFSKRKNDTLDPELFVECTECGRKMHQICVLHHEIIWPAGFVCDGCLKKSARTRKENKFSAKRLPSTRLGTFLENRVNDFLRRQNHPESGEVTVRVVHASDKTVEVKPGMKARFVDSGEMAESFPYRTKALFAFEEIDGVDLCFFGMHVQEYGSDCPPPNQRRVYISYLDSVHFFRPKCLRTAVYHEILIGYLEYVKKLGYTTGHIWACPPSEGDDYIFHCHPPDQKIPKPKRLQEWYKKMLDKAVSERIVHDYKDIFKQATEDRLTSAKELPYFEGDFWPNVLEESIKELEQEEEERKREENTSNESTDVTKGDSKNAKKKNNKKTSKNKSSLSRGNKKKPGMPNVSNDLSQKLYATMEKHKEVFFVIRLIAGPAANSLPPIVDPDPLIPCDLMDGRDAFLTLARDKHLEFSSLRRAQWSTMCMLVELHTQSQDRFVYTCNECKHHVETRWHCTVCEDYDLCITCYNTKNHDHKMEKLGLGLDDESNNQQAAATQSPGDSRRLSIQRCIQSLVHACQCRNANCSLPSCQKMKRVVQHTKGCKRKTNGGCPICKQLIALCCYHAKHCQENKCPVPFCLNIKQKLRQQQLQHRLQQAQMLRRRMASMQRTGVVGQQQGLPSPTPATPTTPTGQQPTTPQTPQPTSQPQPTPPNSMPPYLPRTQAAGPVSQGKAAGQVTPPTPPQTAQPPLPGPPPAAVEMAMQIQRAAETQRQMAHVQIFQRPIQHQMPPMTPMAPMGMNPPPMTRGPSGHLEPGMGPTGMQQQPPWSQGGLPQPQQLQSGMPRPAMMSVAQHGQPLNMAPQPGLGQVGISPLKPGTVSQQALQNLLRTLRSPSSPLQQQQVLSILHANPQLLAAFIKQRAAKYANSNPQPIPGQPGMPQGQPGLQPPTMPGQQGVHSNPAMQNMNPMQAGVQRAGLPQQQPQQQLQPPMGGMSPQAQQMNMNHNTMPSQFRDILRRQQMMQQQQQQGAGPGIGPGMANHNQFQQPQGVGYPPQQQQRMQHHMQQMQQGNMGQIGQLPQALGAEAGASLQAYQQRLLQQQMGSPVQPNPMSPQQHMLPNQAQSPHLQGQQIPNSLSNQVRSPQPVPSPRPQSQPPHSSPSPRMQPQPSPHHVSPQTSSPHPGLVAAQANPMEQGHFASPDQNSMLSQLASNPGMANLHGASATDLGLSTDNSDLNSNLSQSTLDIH

With `CC(C)CN(Cc1ccc2c(c1)C=CC(C)(C)O2)S(=O)(=O)c1ccncc1` the inhibition (LN-229) was “inactive”, the inhibition [1] was “Dose-dependent effect” and the Activity [2] was 63%. It also gave a logD [3] of 3.6.
In the case of `CC1(C)C=Cc2cc(CN(CC3CC3)S(=O)(=O)c3ccccn3)ccc2O1`, the inhibition (LN-229) is reported as “inactive”, the inhibition [1] is reported as “Dose-dependent effect” and the Activity [2] is reported as 49%. The metabolised at 24 h [4] was less than 1%, the logD [3] was 3.1 and the t1/2 (Liver) was 13 h.
In the case of `CC(C)N(Cc1ccc2c(c1)C=CC(C)(C)O2)S(=O)(=O)c1ccccn1`, the inhibition [5] is reported as “inactive”, the inhibition (LN-229) is reported as “inactive” and the inhibition [6] is reported as 60%. The IC50 [7] was 82 µM, the inhibition [1] was “Dose-dependent effect” and the Activity [2] was 55%. The IC50 [8] was 100 µM, the metabolised at 24 h [4] was less than 1% and the inhibition [9] was “Active”. The solubility kinetic at 1.5 h [10] was 17 µg/mL (≈ 45.6 µM), the t1/2 (Liver) was 20 h and the logD at 0.25 h [11] was 2. It also gave an IC50 [12] of 93 µM, an IC50 [13] of 126 µM and an IC50 [14] of 134 µM. The IC50 [15] was 62 µM, the solubility kinetic at 1.5 h [16] was 16 µg/mL (≈ 43 µM) and the solubility kinetic at 1.5 h [17] was less than 15 µg/mL.
With `CC1(C)C=Cc2cc(CN(C3CCCC3)S(=O)(=O)c3ccccn3)ccc2O1` the inhibition (LN-229) was “inactive”, the inhibition [1] was “Dose-dependent effect” and the Activity [2] was 60%. It also gave a logD [3] of 3.8.
For `CC1(C)C=Cc2cc(CN(C3CCC3)S(=O)(=O)c3ccccn3)ccc2O1`, the inhibition (LN-229) was “inactive”, the inhibition [1] was “Dose-dependent effect” and the Activity [2] was 53%. The logD [3] was 3.
In the case of `CC1(C)C=Cc2cc(CN(C3CC3)S(=O)(=O)c3ccccn3)ccc2O1`, the inhibition (LN-229) is reported as “inactive”, the inhibition [1] is reported as “Dose-dependent effect” and the Activity [2] is reported as 71%. For the same molecule, the logD [3] was 3.
With `CC(C)CN(Cc1ccc2c(c1)C=CC(C)(C)O2)S(=O)(=O)c1ccccn1` the inhibition (LN-229) was “inactive”, the inhibition [1] was “Dose-dependent effect” and the Activity [2] was 85%. The logD [3] was 4.1.
With `CC(C)CN(Cc1cc(O)c2c(c1)C=CC(C)(C)O2)S(=O)(=O)c1ccncc1` the inhibition [18] was “Dose-dependent effect”, the inhibition (LN-229) was “inactive” and the inhibition [6] was greater than 60%. For the same molecule, the IC50 [7] was 23 µM, the inhibition [1] was “Dose-dependent effect” and the Activity [2] was 59%. For the same molecule, the IC50 [8] was 92 µM, the metabolised at 24 h [4] was less than 1% and the logD [3] was 1.2. The IC50 [12] was 40 µM, the IC50 [13] was 113 µM and the IC50 [14] was 30 µM. The IC50 [15] was 22 µM.
With `COc1cc(CN(C(C)C)S(=O)(=O)c2ccccn2)cc2c1OC(C)(C)C=C2` the inhibition [18] was “Dose-dependent effect”, the inhibition (LN-229) was “inactive” and the inhibition [6] was greater than 60%. The IC50 [7] was 69 µM, the inhibition [1] was “Dose-dependent effect” and the Activity [2] was 61%. For the same molecule, the IC50 [8] was 73 µM, the metabolised at 24 h [4] was less than 1% and the t1/2 (Liver) was 15 h. The logD at 0.25 h [11] was 1.3, the IC50 [12] was greater than 100 µM and the IC50 [13] was 146 µM. The IC50 [14] was greater than 100 µM and the IC50 [15] was 55 µM.
With `CC(C)CN(Cc1cc(O)c2c(c1)C=CC(C)(C)O2)S(=O)(=O)c1ccccn1` the inhibition (LN-229) was “inactive”, the inhibition [1] was “Dose-dependent effect” and the Activity [2] was 43%. It also gave a logD [3] of 1.3 and a t1/2 (Liver) of 15 h.
With `CO[C@H]1/C=C\C=C(/C)C(=O)NC2=CC(=O)C(NCCN(C)C)=C(C[C@@H](C)C[C@H](OC)[C@H](O)[C@@H](C)/C=C(\C)[C@@H]1OC(N)=O)C2=O` (stereo in doubt) the inhibition (LN-229) was “Active”.
For `CC(C)CN(Cc1ccc2c(c1)C=CC(C)(C)O2)S(=O)(=O)c1nccn1C`, the inhibition (LN-229) was “inactive”, the inhibition [1] was “Dose-dependent effect” and the Activity [2] was 74%. The logD [3] was 3.1.
With `CC(C)CN(Cc1ccc2c(c1)C=CC(C)(C)O2)S(=O)(=O)c1nccs1` the inhibition (LN-229) was “inactive”, the inhibition [1] was “Dose-dependent effect” and the Activity [2] was 78%. The logD [3] was 4.4.
For `COc1ccc(S(=O)(=O)N(Cc2ccc3c(c2)C=CC(C)(C)O3)c2ccccc2)cc1OC`, the inhibition (LN-229) was “inactive”, the Activity [2] was 28% and the metabolised at 24 h [4] was less than 1%. For the same molecule, the logD [3] was 3.7, the solubility kinetic at 1.5 h [10] was less than 15 µg/mL and the inhibition [19] was “Active”. It also gave a t1/2 (Liver) of 11 h, a solubility [20] of 9 nM (≈ 4.19 ng/mL) and a solubility kinetic at 1.5 h [16] of less than 15 µg/mL. For the same molecule, the solubility kinetic at 1.5 h [17] was less than 15 µg/mL.
